# Assay results taken from ChEMBL document CHEMBL4346661, “Design, synthesis and evaluation of novel diaryl-1,5-diazoles derivatives bearing morpholine as potent dual COX-2/5-LOX inhibitors and antitumor agents” (Eur J Med Chem, 2019).
# Active and inactive are the calls of the source. The calls are words filed in the database; no cut-off is given here.
# Columns and labels:
# HeLa = assay: Antiproliferative activity against human HeLa cells incubated for 48 hrs by MTT assay; format: functional, cell-based
# Outline: (§1)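 MTT assay on F10 (murine melanoma), HeLa, A549, MCF-7 and 293T (human renal epithelium) cells. IC50 given as mean ± SD of three independent experiments.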
# A549 = assay: Antiproliferative activity against human A549 cells incubated for 48 hrs by MTT assay; format: functional, cell-based; conditions: A549, 48 h; outline: as §1
# HEK-293T = assay: Antiproliferative activity against human 293T cells incubated for 48 hrs by MTT assay; format: cell-based; outline: as §1
# B16-F10 [1] = assay: Antiproliferative activity against mouse B16F10 cells incubated for 48 hrs by MTT assay; format: functional, cell-based; conditions: B16-F10, 48 h; outline: as §1
# [2] = Inhibition of 5-LOX assessed as calcium ionophore A23187-stimulated LTB4 production preincubated for 30 mins followed by calcium ionophore A23187 addition and measured after 30 mins by ELISA
# Homo sapiens = species: Homo sapiens; assay: Selectivity index, ratio of IC50 for COX1 (unknown origin) to IC50 for COX2 (unknown origin)
# Outline: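 Ratio of COX-1 IC50 to COX-2 IC50, from human COX-1 and human COX-2 inhibitor screening assay kits. Each IC50 is the concentration giving 50% enzyme inhibition, taken as the mean of four determinations.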
# [3] = biological target: T1, Prostaglandin G/H synthase 2 (Homo sapiens, UniProt P35354); assay: Inhibition of COX2 (unknown origin) using arachidonic acid as substrate incubated for 10 mins by Ellman's reagent based COX-1/COX-2 ELISA assay
# T1 sequence (P35354 whole entry): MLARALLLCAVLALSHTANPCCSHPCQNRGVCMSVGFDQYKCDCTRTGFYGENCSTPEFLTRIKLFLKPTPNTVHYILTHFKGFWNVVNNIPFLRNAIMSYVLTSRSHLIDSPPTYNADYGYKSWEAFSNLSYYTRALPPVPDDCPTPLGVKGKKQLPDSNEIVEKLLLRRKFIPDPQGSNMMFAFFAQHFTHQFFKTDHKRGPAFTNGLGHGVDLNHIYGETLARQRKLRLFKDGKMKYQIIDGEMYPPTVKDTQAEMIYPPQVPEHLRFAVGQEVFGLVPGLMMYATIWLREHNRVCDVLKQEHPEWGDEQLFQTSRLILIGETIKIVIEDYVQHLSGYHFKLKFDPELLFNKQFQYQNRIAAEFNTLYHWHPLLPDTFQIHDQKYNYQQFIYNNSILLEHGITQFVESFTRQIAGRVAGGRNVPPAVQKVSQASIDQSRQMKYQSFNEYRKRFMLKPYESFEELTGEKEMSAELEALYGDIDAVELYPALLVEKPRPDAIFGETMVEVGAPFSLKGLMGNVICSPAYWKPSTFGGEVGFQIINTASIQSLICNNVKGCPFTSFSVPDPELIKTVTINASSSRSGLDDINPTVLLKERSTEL
# MCF7 = assay: Antiproliferative activity against human MCF7 cells incubated for 48 hrs by MTT assay; format: functional, cell-based; conditions: MCF7, 48 h; outline: as §1
# [4] = biological target: Prostaglandin G/H synthase 1 (Homo sapiens, UniProt P23219); assay: Inhibition of COX1 (unknown origin) using arachidonic acid as substrate incubated for 10 mins by Ellman's reagent based COX-1/COX-2 ELISA assay
# Chain of Prostaglandin G/H synthase 1 (P23219 whole entry): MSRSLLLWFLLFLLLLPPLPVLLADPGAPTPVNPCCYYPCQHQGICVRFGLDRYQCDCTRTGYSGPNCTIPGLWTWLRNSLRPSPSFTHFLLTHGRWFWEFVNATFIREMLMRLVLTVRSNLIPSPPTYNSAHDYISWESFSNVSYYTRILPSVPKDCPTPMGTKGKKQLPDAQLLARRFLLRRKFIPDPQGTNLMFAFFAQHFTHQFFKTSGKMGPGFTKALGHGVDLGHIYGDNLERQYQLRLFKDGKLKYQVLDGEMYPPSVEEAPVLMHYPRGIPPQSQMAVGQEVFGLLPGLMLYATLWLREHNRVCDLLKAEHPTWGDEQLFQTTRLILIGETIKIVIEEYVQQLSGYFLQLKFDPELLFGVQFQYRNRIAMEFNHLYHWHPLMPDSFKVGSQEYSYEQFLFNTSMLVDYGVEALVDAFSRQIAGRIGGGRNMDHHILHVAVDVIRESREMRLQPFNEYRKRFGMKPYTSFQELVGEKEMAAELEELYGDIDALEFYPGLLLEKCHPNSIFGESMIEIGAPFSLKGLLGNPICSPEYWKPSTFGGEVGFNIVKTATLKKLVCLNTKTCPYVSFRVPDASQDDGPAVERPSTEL
# B16-F10 [5] = assay: Antitumor activity against mouse B16F10 cells implanted in nude mouse assessed as decrease in tumor weight at 20 mg/kg, ip administered once per 2 days for 14 days by caliper method relative to control; format: functional, organism-based
# Outline: (§2)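 Nude mice were given 5×10^6 F10 cells subcutaneously in the right flank. At about 100 mm3, 24 mice were randomized into four groups of vehicle or compound. Dosing was intraperitoneal every two days for two weeks. Tumor volume was recorded every other day. Tumors were excised and weighed after the last treatment, and body weight was monitored.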
# B16-F10 [6] = assay: Inhibition of LPS-induced PGE2 production in mouse B16F10 cells at 6.25 uM incubated for 24 hrs by enzyme immunoassay; format: functional, cell-based
# Outline: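 F10 cells treated for 24 h alongside LPS (1 µg/ml), test agent at 6.25 µM. Supernatant collected by centrifugation and PGE2 measured with a PGE2 enzyme immunoassay (ELISA) kit. Mean ± SD of three independent experiments.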
# B16-F10 [7] = assay: Antitumor activity against mouse B16F10 cells implanted in nude mouse assessed as reduction in tumor size at 20 mg/kg, ip administered once per 2 days for 14 days by caliper method; format: functional; outline: as §2
IC50 (HeLa),IC50 (A549),IC50 (B16-F10 [1]),IC50 [2],Ratio IC50 (Homo sapiens),IC50 [3],IC50 (MCF7),IC50 [4],SMILES,IC50 (HEK-293T),Activity (B16-F10 [5]),inhibition (B16-F10 [6]),Activity (B16-F10 [7])
29.8 µM,15.2 µM,14.4 µM,0.75 µM,136,0.21 µM,14.7 µM,28.5 µM,NS(=O)(=O)c1ccc(-n2nc(C(=O)OCCCN3CCOCC3)cc2-c2ccc(C(F)(F)F)cc2)cc1,179 µM,–,–,–
14.8 µM,15.4 µM,13.9 µM,0.87 µM,140,0.21 to 0.22 µM,12.5 µM,29.4 µM,NS(=O)(=O)c1ccc(-n2nc(C(=O)N3CCSCC3)cc2-c2cccc(Cl)c2)cc1,191 µM,–,–,–
–,11 µM,13.3 µM,–,–,–,12.6 µM,–,Cc1ccc(-c2cc(C(F)(F)F)nn2-c2ccc(S(N)(=O)=O)cc2)cc1 [CELECOXIB],97.9 µM,Active,Active,978.35 mm3
> 100 µM,> 100 µM,> 100 µM,0.72 µM,–,7.64 µM,15.4 µM,–,CCOc1ccc(-c2cc(C(=O)OCCCN3CCOCC3)nn2-c2ccc(S(N)(=O)=O)cc2)cc1,179 µM,–,–,–
9.94 µM,10.2 µM,8.16 µM,0.71 µM,162,0.19 µM,9.25 µM,30.8 µM,NS(=O)(=O)c1ccc(-n2nc(C(=O)N3CCSCC3)cc2-c2ccc(C(F)(F)F)cc2)cc1,136 µM,–,–,–
13.2 µM,14.5 µM,10.3 µM,1.32 µM,–,0.19 µM,14.4 µM,–,NS(=O)(=O)c1ccc(-n2nc(C(=O)N3CCSCC3)cc2-c2cccc(F)c2)cc1,176 µM,–,–,–
> 100 µM,> 100 µM,> 100 µM,0.75 µM,–,3.57 µM,> 100 µM,–,NS(=O)(=O)c1ccc(-n2nc(C(=O)OCCCN3CCOCC3)cc2-c2ccc(F)cc2)cc1,> 300 µM,–,–,–
24.6 µM,27.8 µM,21.5 µM,0.81 µM,–,0.19 µM,16.7 µM,–,NS(=O)(=O)c1ccc(-n2nc(C(=O)OCCN3CCOCC3)cc2-c2ccc(C(F)(F)F)cc2)cc1,148 µM,–,–,–
> 100 µM,27.5 µM,20.5 µM,0.89 µM,–,0.23 µM,20 µM,–,NS(=O)(=O)c1ccc(-n2nc(C(=O)N3CCOCC3)cc2-c2ccc(F)cc2)cc1,206 µM,–,–,–
